Data taken from paper PMC11537069 (Structure (London, England : 1993), 2020).

Key:
HERC2ZZ = target: T1, HERC2ZZ (Homo sapiens, UniProt O95714); experiment: NMR titration; type: binding; details: 0.1 mM 15N-labeled HERC2ZZ, 20 mM Tris pH 6.8, 100 mM NaCl, 298K
T1 sequence (O95714 2702-2755): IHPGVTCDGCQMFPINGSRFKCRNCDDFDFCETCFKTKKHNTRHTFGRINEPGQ
Method in brief: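 Human HERC2ZZ (aa 2702-2755, plus an extra C-terminal Trp) was expressed in BL21(DE3) RIL in minimal medium with 15NH4Cl and 0.05 mM ZnCl2, induced with 0.2 mM IPTG for 20 h at 16 °C. The His8-SUMO tag was removed with Ulp1, followed by size exclusion. Sample also held 2-5 mM DTT and 10% D2O.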

HERC2ZZ D2709A = experiment: NMR titration; type: binding, human; details: 15N-labeled D2709A HERC2ZZ, 20 mM Tris pH 6.8, 100 mM NaCl, 298K; Figures 3G, 3H, S9

Row | Molecule | CSPs in HERC2ZZ upon addition of free alanine amino acid (HERC2ZZ; 50-fold excess of alanine, Figure S5) | exchange regime of CSPs in HERC2ZZ on the NMR timescale (HERC2ZZ) | interaction with SUMO1 ligand upon D2709A substitution (NMR titration) (HERC2ZZ D2709A)
1 | C[C@H](N)C(=O)O [alanine, reference compound] | no CSPs |  | 
2 | SUMO1FL: full-length SUMO1 protein |  | intermediate exchange regime | abolished
